Test results: ChEMBL document CHEMBL2010675, “Discovery of GS-9451: an acid inhibitor of the hepatitis C virus NS3/4A protease” (Bioorg Med Chem Lett, 2012); call rule not given here
≈ marks a conversion by molar mass, not a printed value.

Experiments:
Hepatitis C virus [1] = assay: Inhibition of Hepatitis C virus genotype 1b NS3/4A protease; design: species or system Hepatitis C virus subtype 1b
Hepatitis C virus [2] = assay: Antiviral activity against Hepatitis C virus genotype 1b infected in human Huh cells by luciferase reporter gene based replicon assay; assay type: functional, organism-based, Hepacivirus hominis
Summary of the method: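 EC50 from a cell-based assay in Huh-luc cells carrying a subgenomic HCV genotype 1b replicon, with luciferase reporter read-out.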

[3] = Thermodynamic solubility of the compound at pH 7.3; assay type: physicochemical; details: buffer, read-out: Therm_solubility
[4] = Thermodynamic solubility of the compound at pH 2.2; assay type: physicochemical; details: buffer; for solubility thermodynamic: read-out: Therm_solubility
[5] = Permeability from apical to basolateral side in human Caco2 cells; assay type: ADME, cell-based; details: Caco-2, read-out: permeability
[6] = Permeability from basolateral to apical side in human Caco2 cells; assay type: ADME, cell-based; details: Caco-2, read-out: permeability
[7] = Half life in dog at 1 mg/kg, iv; assay type: ADME, organism-based, Canis lupus familiaris; design: dose 1 mg/kg, route intravenous; details: in vivo
Summary of the method: (§1)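 Dosed at 1.0 mg/kg iv and 4.0 mg/kg po; plasma drug levels followed to derive iv t1/2, oral AUC, clearance, Vdss and oral bioavailability (F).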

Canis familiaris = assay: AUC in dog at 4 mg/kg, po; assay type: ADME, organism-based, Canis lupus familiaris, Plasma; design: dose 4 mg/kg, route oral; details: in vivo; summary of the method: as §1
[8] = Clearance in dog at 1 mg/kg, iv and 4 mg/kg, po; assay type: ADME, organism-based, Canis lupus familiaris; details: in vivo; summary of the method: as §1
[9] = Volume of distribution at steady state in dog at 1 mg/kg, iv and 4 mg/kg, po; assay type: ADME, organism-based, Canis lupus familiaris; details: in vivo, read-out: Vdss; summary of the method: as §1
[10] = Oral bioavailability in dog at 4 mg/kg; assay type: ADME, organism-based, Canis lupus familiaris; details: in vivo; summary of the method: as §1
[11] = Fraction unbound in human plasma; assay type: ADME, cell-free
[12] = Half life in human microsomes; assay type: ADME, Microsome
[13] = Drug excretion in rat bile at 1 mg/kg, iv; assay type: ADME, organism-based; design: dose 1 mg/kg, route intravenous; details: read-out: Drug excretion
Summary of the method: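 Bile-duct cannulated rats given drug intravenously; bile collected and the fraction of total dose recovered as parent compound and as glucuronide conjugates measured.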

[14] = Selectivity for hepatitis C virus NS3/4A protease over human cathepsin D
[15] = Selectivity for hepatitis C virus NS3/4A protease over human cathepsin L
[16] = Selectivity for hepatitis C virus NS3/4A protease over human proteinase 3
[17] = Selectivity for hepatitis C virus NS3/4A protease over human leukocyte elastase
[18] = Inhibition of cytochrome P450 up to 25 uM; assay type: ADME
[19] = target: Voltage-gated inwardly rectifying potassium channel KCNH2 (Homo sapiens, UniProt Q12809); assay: Inhibition of human Erg up to 25 uM
Chain of Voltage-gated inwardly rectifying potassium channel KCNH2 (Q12809 whole entry): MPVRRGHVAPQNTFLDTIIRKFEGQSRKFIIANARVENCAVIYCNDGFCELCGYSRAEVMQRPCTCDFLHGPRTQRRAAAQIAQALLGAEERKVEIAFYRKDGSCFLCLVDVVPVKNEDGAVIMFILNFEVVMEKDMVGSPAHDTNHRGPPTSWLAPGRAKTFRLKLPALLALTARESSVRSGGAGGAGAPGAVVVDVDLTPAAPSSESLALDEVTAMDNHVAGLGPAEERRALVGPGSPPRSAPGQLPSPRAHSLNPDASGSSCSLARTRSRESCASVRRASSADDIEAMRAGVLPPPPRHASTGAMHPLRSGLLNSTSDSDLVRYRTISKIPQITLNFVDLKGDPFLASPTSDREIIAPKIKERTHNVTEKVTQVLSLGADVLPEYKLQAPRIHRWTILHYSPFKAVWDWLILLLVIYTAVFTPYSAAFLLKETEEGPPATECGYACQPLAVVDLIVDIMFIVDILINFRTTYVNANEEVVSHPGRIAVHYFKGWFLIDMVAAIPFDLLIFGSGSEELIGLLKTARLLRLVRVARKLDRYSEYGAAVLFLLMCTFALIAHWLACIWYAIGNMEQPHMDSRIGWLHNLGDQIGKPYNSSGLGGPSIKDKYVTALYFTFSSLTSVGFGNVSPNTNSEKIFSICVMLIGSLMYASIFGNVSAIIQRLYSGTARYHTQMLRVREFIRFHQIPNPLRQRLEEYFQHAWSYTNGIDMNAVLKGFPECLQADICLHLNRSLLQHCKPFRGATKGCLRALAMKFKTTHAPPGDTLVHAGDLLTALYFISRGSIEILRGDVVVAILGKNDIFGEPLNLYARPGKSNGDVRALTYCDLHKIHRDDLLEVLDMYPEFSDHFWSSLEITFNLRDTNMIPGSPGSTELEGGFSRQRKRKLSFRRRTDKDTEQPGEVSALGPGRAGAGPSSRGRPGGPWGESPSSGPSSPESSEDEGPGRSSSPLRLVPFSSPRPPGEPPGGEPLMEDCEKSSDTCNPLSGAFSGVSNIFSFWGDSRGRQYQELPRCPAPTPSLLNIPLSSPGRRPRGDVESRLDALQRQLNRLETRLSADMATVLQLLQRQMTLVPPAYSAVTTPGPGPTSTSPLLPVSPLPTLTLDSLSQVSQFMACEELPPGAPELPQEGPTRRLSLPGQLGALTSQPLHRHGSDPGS

[20] = Inhibition of p-glycoprotein
[21] = target: Multidrug resistance-associated protein 1 (Homo sapiens, UniProt P33527); assay: Inhibition of MRP1
Chain of Multidrug resistance-associated protein 1 (P33527 whole entry): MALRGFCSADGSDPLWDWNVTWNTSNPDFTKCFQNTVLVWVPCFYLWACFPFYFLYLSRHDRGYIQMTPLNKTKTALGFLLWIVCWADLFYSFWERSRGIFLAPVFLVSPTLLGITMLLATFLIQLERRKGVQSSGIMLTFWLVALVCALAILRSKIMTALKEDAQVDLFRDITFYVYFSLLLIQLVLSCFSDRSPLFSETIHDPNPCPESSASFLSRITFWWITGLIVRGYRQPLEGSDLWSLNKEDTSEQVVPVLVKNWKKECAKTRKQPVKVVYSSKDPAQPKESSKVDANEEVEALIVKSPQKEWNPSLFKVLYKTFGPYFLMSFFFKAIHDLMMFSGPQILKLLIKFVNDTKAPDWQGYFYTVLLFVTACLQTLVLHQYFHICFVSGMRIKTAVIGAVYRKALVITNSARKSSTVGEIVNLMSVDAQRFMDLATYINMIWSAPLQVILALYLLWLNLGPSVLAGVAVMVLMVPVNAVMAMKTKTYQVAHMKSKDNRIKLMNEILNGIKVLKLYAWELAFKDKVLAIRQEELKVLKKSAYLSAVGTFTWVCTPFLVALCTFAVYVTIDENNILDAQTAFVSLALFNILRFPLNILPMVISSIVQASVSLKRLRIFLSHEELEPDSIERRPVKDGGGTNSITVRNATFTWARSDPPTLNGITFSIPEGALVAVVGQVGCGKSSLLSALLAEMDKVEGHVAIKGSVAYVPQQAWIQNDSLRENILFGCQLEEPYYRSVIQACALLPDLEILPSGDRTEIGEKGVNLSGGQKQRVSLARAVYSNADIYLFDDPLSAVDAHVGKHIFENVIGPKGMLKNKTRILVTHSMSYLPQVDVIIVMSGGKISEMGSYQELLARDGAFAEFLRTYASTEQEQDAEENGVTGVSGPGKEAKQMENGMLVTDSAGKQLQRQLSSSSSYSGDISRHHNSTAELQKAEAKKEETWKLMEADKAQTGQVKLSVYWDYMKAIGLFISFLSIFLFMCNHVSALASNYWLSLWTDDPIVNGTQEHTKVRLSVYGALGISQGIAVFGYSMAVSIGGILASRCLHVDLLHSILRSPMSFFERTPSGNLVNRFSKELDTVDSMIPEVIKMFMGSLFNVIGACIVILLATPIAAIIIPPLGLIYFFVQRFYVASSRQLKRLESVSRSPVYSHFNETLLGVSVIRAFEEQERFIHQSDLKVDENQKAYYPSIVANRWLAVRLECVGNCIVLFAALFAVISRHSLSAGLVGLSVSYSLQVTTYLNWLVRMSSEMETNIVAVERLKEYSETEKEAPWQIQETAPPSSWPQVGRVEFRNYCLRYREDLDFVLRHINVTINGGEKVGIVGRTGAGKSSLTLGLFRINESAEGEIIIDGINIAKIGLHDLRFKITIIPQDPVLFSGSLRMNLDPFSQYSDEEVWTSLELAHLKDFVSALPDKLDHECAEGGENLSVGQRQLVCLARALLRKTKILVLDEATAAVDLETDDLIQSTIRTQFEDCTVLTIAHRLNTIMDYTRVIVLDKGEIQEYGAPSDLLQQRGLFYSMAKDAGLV

[22] = target: ATP-binding cassette sub-family C member 2 (Homo sapiens, UniProt Q92887); assay: Inhibition of MRP2
Chain of ATP-binding cassette sub-family C member 2 (Q92887 whole entry): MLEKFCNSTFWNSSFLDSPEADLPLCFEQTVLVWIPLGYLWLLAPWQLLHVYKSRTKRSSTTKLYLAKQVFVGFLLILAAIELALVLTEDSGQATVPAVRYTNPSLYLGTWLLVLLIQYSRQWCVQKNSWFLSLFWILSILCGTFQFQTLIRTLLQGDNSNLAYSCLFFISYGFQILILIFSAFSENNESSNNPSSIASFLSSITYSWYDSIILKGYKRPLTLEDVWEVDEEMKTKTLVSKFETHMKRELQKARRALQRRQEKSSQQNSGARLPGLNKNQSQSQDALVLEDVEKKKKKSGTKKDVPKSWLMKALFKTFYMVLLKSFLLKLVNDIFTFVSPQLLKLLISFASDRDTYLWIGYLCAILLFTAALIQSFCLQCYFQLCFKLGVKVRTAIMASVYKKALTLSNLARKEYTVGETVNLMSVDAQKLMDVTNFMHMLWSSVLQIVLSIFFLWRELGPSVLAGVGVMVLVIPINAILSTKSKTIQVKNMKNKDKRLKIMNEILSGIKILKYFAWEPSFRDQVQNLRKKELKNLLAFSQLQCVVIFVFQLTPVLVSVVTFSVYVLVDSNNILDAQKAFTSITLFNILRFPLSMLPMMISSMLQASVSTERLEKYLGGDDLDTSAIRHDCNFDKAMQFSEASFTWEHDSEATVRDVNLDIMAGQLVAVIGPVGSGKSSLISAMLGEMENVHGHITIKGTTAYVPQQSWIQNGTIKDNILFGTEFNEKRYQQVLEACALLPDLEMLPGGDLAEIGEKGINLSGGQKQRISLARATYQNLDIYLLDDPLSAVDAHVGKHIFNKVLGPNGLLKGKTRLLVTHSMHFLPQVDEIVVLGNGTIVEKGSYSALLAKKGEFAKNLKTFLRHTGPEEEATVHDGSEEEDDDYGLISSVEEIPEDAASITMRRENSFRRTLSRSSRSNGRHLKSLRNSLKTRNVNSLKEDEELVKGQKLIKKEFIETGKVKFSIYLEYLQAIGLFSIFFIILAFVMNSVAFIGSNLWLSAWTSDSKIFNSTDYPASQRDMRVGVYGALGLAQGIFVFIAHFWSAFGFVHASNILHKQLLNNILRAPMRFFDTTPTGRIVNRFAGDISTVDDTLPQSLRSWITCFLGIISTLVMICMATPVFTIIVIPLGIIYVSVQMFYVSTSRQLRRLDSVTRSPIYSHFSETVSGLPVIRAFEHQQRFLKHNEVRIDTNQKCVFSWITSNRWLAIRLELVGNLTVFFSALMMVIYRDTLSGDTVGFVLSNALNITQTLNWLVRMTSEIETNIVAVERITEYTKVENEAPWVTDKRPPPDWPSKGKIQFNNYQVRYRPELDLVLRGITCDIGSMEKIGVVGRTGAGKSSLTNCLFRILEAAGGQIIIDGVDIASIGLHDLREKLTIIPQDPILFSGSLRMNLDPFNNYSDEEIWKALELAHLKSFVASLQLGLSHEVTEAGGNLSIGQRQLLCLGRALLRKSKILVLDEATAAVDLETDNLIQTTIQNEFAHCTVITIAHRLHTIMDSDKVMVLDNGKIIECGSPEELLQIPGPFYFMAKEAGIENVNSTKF

[23] = target: T1, Broad substrate specificity ATP-binding cassette transporter ABCG2 (Homo sapiens, UniProt Q9UNQ0); assay: Inhibition of BCRP; assay type: ADME
T1 sequence (Q9UNQ0 whole entry): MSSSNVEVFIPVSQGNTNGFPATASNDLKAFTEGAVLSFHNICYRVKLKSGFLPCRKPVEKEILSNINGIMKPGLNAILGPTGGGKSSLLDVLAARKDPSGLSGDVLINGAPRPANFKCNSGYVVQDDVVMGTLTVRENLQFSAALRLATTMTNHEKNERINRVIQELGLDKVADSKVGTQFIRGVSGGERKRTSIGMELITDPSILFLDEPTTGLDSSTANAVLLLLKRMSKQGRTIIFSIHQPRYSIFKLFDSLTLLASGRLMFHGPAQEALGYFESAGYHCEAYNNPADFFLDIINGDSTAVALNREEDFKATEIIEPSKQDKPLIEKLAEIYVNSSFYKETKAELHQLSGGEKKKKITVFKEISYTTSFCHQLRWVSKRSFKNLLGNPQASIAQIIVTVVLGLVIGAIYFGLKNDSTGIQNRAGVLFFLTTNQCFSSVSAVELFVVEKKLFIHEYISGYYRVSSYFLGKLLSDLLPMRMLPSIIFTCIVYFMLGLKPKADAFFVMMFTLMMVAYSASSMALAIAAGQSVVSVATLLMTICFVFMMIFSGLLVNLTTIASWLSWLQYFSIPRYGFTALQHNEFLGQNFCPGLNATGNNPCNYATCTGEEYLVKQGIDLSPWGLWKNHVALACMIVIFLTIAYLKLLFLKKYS

Hepatitis C virus [24] = assay: Antiviral activity against Hepatitis C virus genotype 1a infected in human assessed as log decrease in viral RNA level at 60 mg, po for 3 days; assay type: functional, Hepacivirus hominis, subtype 1a
Hepatitis C virus [25] = assay: Antiviral activity against Hepatitis C virus genotype 1a infected in human assessed as log decrease in viral RNA level at 200 mg, po for 3 days; assay type: functional, Hepacivirus hominis, subtype 1a
Hepatitis C virus [26] = assay: Antiviral activity against Hepatitis C virus genotype 1a infected in human assessed as log decrease in viral RNA level at 400 mg, po for 3 days; assay type: functional, Hepacivirus hominis, subtype 1a
[27] = Cmax in dog at 4 mg/kg, po; assay type: ADME, organism-based, Canis lupus familiaris; design: dose 4 mg/kg, route oral; details: in vivo
[28] = Fraction unbound in dog plasma; assay type: ADME, cell-free, Canis lupus familiaris
[29] = Half life in dog microsomes; assay type: ADME, Canis lupus familiaris, Microsome
[30] = Half life in rat at 1 mg/kg, iv; assay type: ADME, organism-based; design: dose 1 mg/kg, route intravenous; details: in vivo
Rattus norvegicus = assay: AUC in rat at 4 mg/kg, po; assay type: ADME, organism-based, Plasma; design: dose 4 mg/kg, route oral; details: in vivo
[31] = Clearance in rat at 1 mg/kg, iv and 4 mg/kg, po; assay type: ADME, organism-based; details: in vivo
[32] = Volume of distribution at steady state in rat at 1 mg/kg, iv and 4 mg/kg, po; assay type: ADME, organism-based; details: in vivo, read-out: Vdss
[33] = Oral bioavailability in rat at 4 mg/kg; assay type: ADME, organism-based; details: in vivo
[34] = Cmax in rat at 4 mg/kg, po; assay type: ADME, organism-based; design: dose 4 mg/kg, route oral; details: in vivo
[35] = Fraction unbound in rat plasma; assay type: ADME, cell-free
[36] = Half life in rat microsomes; assay type: ADME, Microsome
[37] = Half life in cynomolgus monkey at 1 mg/kg, iv; assay type: ADME, organism-based, Macaca fascicularis; design: dose 1 mg/kg, route intravenous; details: in vivo; summary of the method: as §1
Cynomolgus monkey = assay: AUC in cynomolgus monkey at 4 mg/kg, po; assay type: ADME, organism-based, Macaca fascicularis, Plasma; design: dose 4 mg/kg, route oral; details: in vivo; summary of the method: as §1
[38] = Clearance in cynomolgus monkey at 1 mg/kg, iv and 4 mg/kg, po; assay type: ADME, organism-based, Macaca fascicularis; details: in vivo; summary of the method: as §1
[39] = Volume of distribution at steady state in cynomolgus monkey at 1 mg/kg, iv and 4 mg/kg, po; assay type: ADME, organism-based, Macaca fascicularis; details: in vivo, read-out: Vdss; summary of the method: as §1
[40] = Oral bioavailability in cynomolgus monkey at 4 mg/kg; assay type: ADME, organism-based, Macaca fascicularis; details: in vivo; summary of the method: as §1
[41] = Cmax in cynomolgus monkey at 4 mg/kg, po; assay type: ADME, organism-based, Macaca fascicularis; design: dose 4 mg/kg, route oral; details: in vivo
[42] = Fraction unbound in cynomolgus monkey plasma; assay type: ADME, cell-free, Macaca fascicularis
[43] = Half life in cynomolgus monkey microsomes; assay type: ADME, Macaca fascicularis, Microsome
[44] = Elimination half life in human at 10 to 1000 mg; details: in vivo, read-out: beta t1/2 (converted)
[45] = Plasma concentration in human at 300 mg after 24 hrs

CC[C@@H]1C[C@]1(NC(=O)[C@@H]1C[C@@H](Oc2cc(-c3csc(NC(C)C)n3)nc3c(Cl)c(OCCN4CCOCC4(C)C)ccc23)CN1C(=O)[C@@H](NC(=O)O[C@@H]1C[C@@H]2C[C@@H]2C1)C(C)(C)C)C(=O)O
IC50 (Hepatitis C virus [1]): 4.2 nM
EC50 (Hepatitis C virus [2]): 3.2 nM
solubility thermodynamic [3]: 22 µM (≈ 20.6 µg/mL)
solubility thermodynamic [4]: 1900 µM (≈ 1780 µg/mL)
Papp A→B [5]: 6.6 ×10⁻⁶ cm/s
Papp B→A [6]: 10 ×10⁻⁶ cm/s
half-life [7]: 5.8 h
AUC (Canis familiaris): 38.3 µM·h
clearance [8]: 0.5 mL/min/kg
Vd [9]: 0.21 L/kg
bioavailability [10]: 24%

CC[C@@H]1C[C@]1(NC(=O)[C@@H]1C[C@@H](Oc2cc(-c3csc(NC(C)C)n3)nc3c(Cl)c(OC)ccc23)CN1C(=O)[C@@H](NC(=O)O[C@@H]1C[C@@H]2C[C@@H]2C1)C(C)(C)C)C(=O)O
IC50 (Hepatitis C virus [1]): 1.4 nM
EC50 (Hepatitis C virus [2]): 9 nM
solubility thermodynamic [3]: 72 µM (≈ 58.4 µg/mL)
Therm_solubility [4]: Insoluble(BLD)
Papp A→B [5]: 7.3 ×10⁻⁶ cm/s
Papp B→A [6]: 25 ×10⁻⁶ cm/s

CC[C@@H]1C[C@]1(NC(=O)[C@@H]1C[C@@H](Oc2cc(-c3csc(NC(C)C)n3)nc3c(Cl)c(OCCN4CCOCC4)ccc23)CN1C(=O)[C@@H](NC(=O)O[C@@H]1C[C@@H]2C[C@@H]2C1)C(C)(C)C)C(=O)O [VEDROPREVIR]
fraction unbound [11]: 0.026
half-life [12]: > 6.58 h
dose excreted [13]: 45%
Selectivity ratio [14]: > 50000
Selectivity ratio [15]: > 50000
Selectivity ratio [16]: > 50000
Selectivity ratio [17]: > 50000
inhibition (INH) [18]: Not Active
inhibition (INH) [19]: Not Active
IC50 [20]: 34000 nM
inhibition (INH) [20]: Dose-dependent effect
IC50 [21]: 14900 nM
inhibition (INH) [21]: Dose-dependent effect
IC50 [22]: 12000 nM
inhibition (INH) [22]: Dose-dependent effect
IC50 [23]: 1400 nM
Activity (Hepatitis C virus [24]): 0.88 log10IU/ml
Activity (Hepatitis C virus [25]): 3.2 log10IU/ml
Activity (Hepatitis C virus [26]): 3.6 log10IU/ml
IC50 (Hepatitis C virus [1]): 3.2 nM
EC50 (Hepatitis C virus [2]): 2 nM
solubility thermodynamic [3]: 38 µM (≈ 34.6 µg/mL)
solubility thermodynamic [4]: 790 µM (≈ 719 µg/mL)
Papp A→B [5]: 0.8 ×10⁻⁶ cm/s
Papp B→A [6]: 8.2 ×10⁻⁶ cm/s
half-life [7]: 4.2 h
AUC (Canis familiaris): 21.8 µM·h
clearance [8]: 4.33 mL/min/kg
Vd [9]: 1.15 L/kg
bioavailability [10]: 142%
Cmax [27]: 3940 nM
fraction unbound [28]: 0.026
half-life [29]: > 6.58 h
half-life [30]: 0.62 h
AUC (Rattus norvegicus): 1.41 µM·h
clearance [31]: 73.3 mL/min/kg
Vd [32]: 2.3 L/kg
bioavailability [33]: 62%
Cmax [34]: 576 nM
fraction unbound [35]: 0.011
half-life [36]: > 6.58 h
half-life [37]: 3.9 h
AUC (Cynomolgus monkey): 13.1 µM·h
clearance [38]: 4.83 mL/min/kg
Vd [39]: 0.76 L/kg
bioavailability [40]: 49%
Cmax [41]: 3470 nM
fraction unbound [42]: 0.016
half-life [43]: 1.32 h
half-life [44]: 12 h
concentration at 24 h [45]: 400 nM

CC[C@@H]1C[C@]1(NC(=O)[C@@H]1C[C@@H](Oc2cc(-c3csc(NC(C)C)n3)nc3c(Cl)c(OCCN4CC[C@@H](OC)C4)ccc23)CN1C(=O)[C@@H](NC(=O)O[C@@H]1C[C@@H]2C[C@@H]2C1)C(C)(C)C)C(=O)O
IC50 (Hepatitis C virus [1]): 2.9 nM
EC50 (Hepatitis C virus [2]): 3.8 nM
solubility thermodynamic [3]: 59 µM (≈ 54.5 µg/mL)
solubility thermodynamic [4]: > 100 µM
Papp A→B [5]: 6.1 ×10⁻⁶ cm/s
Papp B→A [6]: 30 ×10⁻⁶ cm/s
half-life [7]: 2.1 h
AUC (Canis familiaris): 8.33 µM·h
clearance [8]: 3.67 mL/min/kg
Vd [9]: 0.66 L/kg
bioavailability [10]: 45%
